Published values pooled from the literature.
Protocols differ between the studies behind these lines. Converted amounts (≈) assume the structure as drawn.

CNC(=S)NN=Cc1ccc([N+](=O)[O-])cc1 — IC50 (Leishmania tropica; parasite growth; J774.A1; 72 h, intracellular, amastigote): 258 µM
CCOC(=O)C1=C(CN2CCN(Cc3ccc(B4OC(C)(C)C(C)(C)O4)cc3)CC2)NC(c2nccs2)=NC1c1ccc(F)cc1Br (stereo not drawn) — EC50 (Hepatitis B virus; viral replication, inhibitor, qPCR; HepDES19; 72 h): 1.2 µM
COc1ccc(C=NNC(=S)Nc2cccnc2)cc1 — IC50 (Leishmania tropica; parasite growth; J774.A1; 72 h, intracellular, amastigote): 350 µM
CCOC(=O)C1=C(CN2CCC[C@@H]2C(=O)Nc2ccc(B(O)O)cc2)NC(c2nccs2)=N[C@H]1c1ccc(F)cc1Br — EC50 (Hepatitis B virus; viral replication, inhibitor, qPCR; HepDES19; 72 h): 0.07 µM
C[C@H]1CNCCCN1c1nccc(-c2noc([C@@]3(C)CCCc4sc(N)c(C#N)c43)n2)n1 — EC50 (BaF3; cell growth or viability; 72 h): 0.959 µM
Cc1cccc(N=C2C(=O)Nc3ccccc32)c1 — IC50 (L02; cell growth or viability, MTT; 48 h): > 100 µM
Nc1nn2c(-c3ccco3)cc(-c3ccc(OCc4ccccc4)cc3)nc2c1N=Nc1ccc(F)cc1 — MIC (Saccharomyces cerevisiae; microbial growth, broth dilution; ATCC9763): 31.3 µg/mL (≈ 62 µM)
O=C1Nc2ccccc2C1=Nc1ccccc1I — IC50 (L02; cell growth or viability, MTT; 48 h): 77.5 µM
CNC(=S)NN=Cc1ccc(O)c(OC)c1 — IC50 (Leishmania tropica; parasite growth; J774.A1; 72 h, intracellular, amastigote): 248 µM
Cc1nc(NC(=O)N2CCC[C@H]2C(N)=O)sc1-c1ccnc(C(C)(C)C(F)(F)F)c1 — EC50 (MFM-223; cell growth or viability, ATP luminescence; 5 days): 8.5 µM
CCOC(=O)C1=C(CN2CCC[C@@H]2C(=O)Nc2cccc(B(O)O)c2)NC(c2nccs2)=N[C@H]1c1ccc(F)cc1Br — EC50 (Hepatitis B virus; viral replication, inhibitor, qPCR; HepDES19; 72 h): 0.12 µM
O=C1C(=Nc2cccc(Cl)c2)c2ccccc2N1Cc1ccc([N+](=O)[O-])cc1 — IC50 (L02; cell growth or viability, MTT; 48 h): 22.7 µM
C[C@H]1CNCCN1c1nccc(-c2onc3c2CCC[C@@]32CCCc3sc(N)c(C#N)c32)n1 — EC50 (BaF3; cell growth or viability; 72 h): 0.374 µM
O=C1Nc2ccccc2C1=Nc1cccc(Cl)c1 — IC50 (L02; cell growth or viability, MTT; 48 h): 16 µM
Cc1nc(Nc2ncc(C(=O)Nc3c(C)cccc3Cl)s2)cc(N2CC[C@H](O)C2)n1 — inhibition (NALM-6; cell growth or viability, ATP luminescence; 10 µM, 72 h): 68%
C[C@H]1CN(C)CCCN1c1nccc(-c2noc([C@@]3(C)CCCc4sc(N)c(C#N)c43)n2)n1 — EC50 (BaF3; cell growth or viability; 72 h): 0.41 µM
CC(C)c1cccc(C(C)C)c1N=C1C(=O)N(Cc2ccc(Br)cc2)c2ccccc21 — IC50 (L02; cell growth or viability, MTT; 48 h): > 100 µM
CCOC(=O)C1=C(CN2CCC(C(=O)Nc3ccc(B4OC(C)(C)C(C)(C)O4)cc3)C2)NC(c2nccs2)=NC1c1ccc(F)cc1Br (stereo not drawn) — EC50 (Hepatitis B virus; viral replication, inhibitor, qPCR; HepDES19; 72 h): 0.77 µM
